Measured values from ChEMBL document CHEMBL1122147, “N,N'-Dialkyl-1,2-bis(hydroxyphenyl)ethylenediamines and N,N-dialkyl-4,5-bis(4-hydroxyphenyl)imidazolidines: syntheses and evaluation of their mammary tumor inhibiting activity” (1982).
Values belong to the compound of their own block, whether it stands above or below them. Calls of active or inactive are those of the source. The rule behind the calls is not given here.

Key:
[1] = tested on: Rattus norvegicus; assay: Inhibition of the DMBA-induced mammary carcinoma in 8 rats at 15 mg/kg dose; not significant; format: functional
Summary of the method: (§1)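 Established DMBA-induced mammary carcinoma, Sprague-Dawley rats; compound in arachis oil sc three times weekly (Mon, Wed, Fri). Starting tumor area above 140 mm² per animal; percent increase of tumor area after 28 days of therapy, mean values; significance by Wilcoxon-Mann-Whitney U test.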

[2] = target: T1, Estrogen receptor (Mus musculus) (UniProt O08537+P19785); assay: In vitro inhibition of murine Estrogen receptor; format: protein assay; design: concentration or dose not given beside the values; details: concentration not given here
T1 sequence (O08537 whole entry, looked up): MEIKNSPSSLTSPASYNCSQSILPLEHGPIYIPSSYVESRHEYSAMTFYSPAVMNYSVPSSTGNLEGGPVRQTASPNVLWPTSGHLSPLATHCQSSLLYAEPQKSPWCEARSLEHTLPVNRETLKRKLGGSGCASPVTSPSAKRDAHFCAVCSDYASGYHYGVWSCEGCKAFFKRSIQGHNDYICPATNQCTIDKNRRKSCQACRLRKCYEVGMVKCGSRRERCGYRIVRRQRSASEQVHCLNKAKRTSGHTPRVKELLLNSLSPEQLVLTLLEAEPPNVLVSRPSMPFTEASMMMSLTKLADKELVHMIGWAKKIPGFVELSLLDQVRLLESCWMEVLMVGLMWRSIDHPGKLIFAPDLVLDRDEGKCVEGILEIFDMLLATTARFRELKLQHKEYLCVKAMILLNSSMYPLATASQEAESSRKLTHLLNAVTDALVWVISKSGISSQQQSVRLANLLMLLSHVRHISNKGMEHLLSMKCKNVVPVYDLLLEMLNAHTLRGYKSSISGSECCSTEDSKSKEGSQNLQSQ
T1 sequence (P19785 whole entry, looked up): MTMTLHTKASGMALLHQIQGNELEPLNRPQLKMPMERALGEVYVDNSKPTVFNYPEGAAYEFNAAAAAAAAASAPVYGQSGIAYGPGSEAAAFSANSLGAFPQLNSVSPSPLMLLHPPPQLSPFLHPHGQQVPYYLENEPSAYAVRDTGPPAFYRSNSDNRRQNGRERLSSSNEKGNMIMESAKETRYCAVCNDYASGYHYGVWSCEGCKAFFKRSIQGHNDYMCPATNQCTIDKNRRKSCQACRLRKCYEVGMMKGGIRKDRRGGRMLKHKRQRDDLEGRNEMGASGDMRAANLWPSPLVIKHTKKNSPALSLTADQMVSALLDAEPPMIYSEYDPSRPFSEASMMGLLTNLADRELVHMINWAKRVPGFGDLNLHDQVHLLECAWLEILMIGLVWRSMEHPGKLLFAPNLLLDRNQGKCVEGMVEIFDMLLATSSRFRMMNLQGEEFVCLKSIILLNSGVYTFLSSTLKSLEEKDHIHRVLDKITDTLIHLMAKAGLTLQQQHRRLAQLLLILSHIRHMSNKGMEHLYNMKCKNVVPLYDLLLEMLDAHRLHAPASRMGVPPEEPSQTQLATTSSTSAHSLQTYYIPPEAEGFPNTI

[3] = target: T1, Estrogen receptor (Mus musculus); assay: Binding affinity for murine Estrogen receptor; format: protein assay
[4] = target: T1, Estrogen receptor (Mus musculus); assay: (§2) Binding affinity for murine Estrogen receptor; No affinity; format: protein assay
[5] = species on record: Rattus norvegicus; assay: p-Nitrophenylphosphatase activity in regressing DMBA-induced mammary tumor in rats; not significant; format: functional
Summary of the method: (§3)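 DMBA-induced rat mammary tumors, growing versus regressing, assayed for glucose-6-phosphate plus 6-phosphogluconate dehydrogenase and p-nitrophenylphosphatase activities (μM/mL); mean ± SD, growing vs regressing compared by Student's t test.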

[6] = species on record: Rattus norvegicus; assay: Dehydrogenase activity in proliferating DMBA-induced mammary tumor in rats; format: functional; summary of the method: as §3
[7] = species on record: Rattus norvegicus; assay: p-Nitrophenylphosphatase activity in proliferating DMBA-induced mammary tumor in rats; format: functional; summary of the method: as §3
[8] = tested on: Rattus norvegicus; assay: Inhibition of the DMBA-induced mammary carcinoma in 10 rats at 20 mg/kg dose; format: functional; summary of the method: as §1
[9] = species on record: Rattus norvegicus; assay: Dehydrogenase activity in regressing DMBA-induced mammary tumor in rats; format: functional; summary of the method: as §3
[10] = target: T1, Estrogen receptor (Mus musculus); assay: as §2; format: protein assay; remark: listed apart in the source
[11] = tested on: MCF7; assay: Incorporation of [3H]thymidine into estrogen-responsive MCF-7 human breast tumor cells at 10e-8 M concentration with hexestrol; dpm/dish; format: functional
Summary of the method: (§4)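 MCF-7 cells plated in medium with 10% FCS, switched next day to 5% dextran-charcoal-stripped calf serum, medium renewed every 72 h. At ~60% confluence compounds added in ethanol (0.1% final), 60 h incubation; 1 μCi [3H]thymidine per well for last 2 h. Acid (10% Cl3AcOH)-precipitable counts from sonicate, dpm/dish, mean of six dishes ± SD.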

[12] = tested on: MCF7; assay: Incorporation of [3H]thymidine into estrogen-responsive MCF-7 human breast tumor cells at 10e-8 M with hexestrol; format: functional; summary of the method: as §4
[13] = tested on: MCF7; assay: Incorporation of [3H]thymidine into estrogen-responsive MCF-7 human breast tumor cells at 10e-8 M with hexestrol; dpm/dish; format: functional; summary of the method: as §4
[14] = tested on: MCF7; assay: Incorporation of [3H]thymidine into estrogen-responsive MCF-7 human breast tumor cells at 10e-5 M; format: functional; summary of the method: as §4
[15] = tested on: MCF7; assay: Incorporation of [3H]thymidine into estrogen-responsive MCF-7 human breast tumor cells at 10e-5 M; dpm/dish; format: functional; summary of the method: as §4
[16] = tested on: Rattus norvegicus; assay: Inhibition of the DMBA-induced mammary carcinoma in 11 rats at 25 mg/kg dose; not significant; format: functional; summary of the method: as §1

Compound: CCCCN1CN(CCCC)C(c2ccc(O)cc2)C1c1ccc(O)cc1 (racemic) [listing 1 of 2 here]
Increase [1]: 105%

Compound: CCCCNC(c1ccc(O)cc1)C(NCCCC)c1ccc(O)cc1 (single isomer, unassigned; (+))
Ka [4]: 2.1e+07 M⁻¹

Compound: CCCCNC(c1ccc(O)cc1)C(NCCCC)c1ccc(O)cc1.Cl.Cl (single isomer, unassigned; (+))
Activity [5]: 48.4 uM ml-1
Activity [6]: 191.7 uM ml-1
Activity [7]: 39.4 uM ml-1
Increase [8]: 112%
Activity [9]: 101.8 uM ml-1

Compound: CNC(c1ccc(O)cc1)C(NC)c1ccc(O)cc1 (stereo not given)
Ka [4]: inactive

Compound: CCCNC(c1ccc(OC)cc1)C(NCCC)c1ccc(OC)cc1 (stereo not given)
Ka [10]: inactive

Compound: CCCCCCNC(c1ccc(OC)cc1)C(NCCCCCC)c1ccc(OC)cc1 (stereo not given)
Ka [10]: inactive

Compound: CCCCNC(c1ccc(O)cc1)C(NCCCC)c1ccc(O)cc1.Cl.Cl (stereo not given)
Increase [1]: 475%

Compound: CCCCCNC(c1ccc(OC)cc1)C(NCCCCC)c1ccc(OC)cc1 (stereo not given)
Ka [4]: inactive

Compound: CCNC(c1ccc(O)cc1)C(NCC)c1ccc(O)cc1 (stereo not given)
Ka [3]: < 10000 M⁻¹

Compound: CC/C(=C(\c1ccccc1)c1ccc(OCCN(C)C)cc1)c1ccccc1 [TAMOXIFEN]
Activity [11]: 11225
Activity [12]: 82%

Compound: COc1ccc(C(NC(C)C)C(NC(C)C)c2ccc(OC)cc2)cc1 (stereo not given)
Ka [10]: inactive

Compound: CCCCNC(c1ccc(O)cc1)C(NCCCC)c1ccc(O)cc1.Cl.Cl (single isomer, unassigned; (-))
Activity [5]: 44.9 uM ml-1
Activity [6]: 183.3 uM ml-1
Activity [7]: 42.8 uM ml-1
Increase [8]: 115%
Activity [9]: 121.3 uM ml-1

Compound: CCCCNC(c1ccc(O)cc1)C(NCCCC)c1ccc(O)cc1.Cl.Cl (racemic)
Activity [13]: 13942
Activity [14]: 79%
Activity [15]: 10833
Activity [12]: 101%

Compound: CCNC(c1ccc(OC)cc1)C(NCC)c1ccc(OC)cc1 (stereo not given)
Ka [10]: inactive

Compound: CCCCN1C(c2ccc(O)cc2)C(c2ccc(O)cc2)N(CCCC)C1c1ccc(O)cc1 (racemic)
inhibition [2]: 48%

Compound: CC[C@H](c1ccc(O)cc1)[C@@H](CC)c1ccc(O)cc1 [HEXESTROL]
Activity [11]: 16485
Activity [12]: 120%

Compound: CCCCN1C(=S)N(CCCC)C(c2ccc(O)cc2)C1c1ccc(O)cc1 (racemic)
inhibition [2]: 75%

Compound: CCCCCNC(c1ccc(O)cc1)C(NCCCCC)c1ccc(O)cc1 (stereo not given)
Ka [3]: 2.2e+06 M⁻¹

Compound: CNC(c1ccc(OC)cc1)C(NC)c1ccc(OC)cc1 (stereo not given)
Ka [4]: inactive

Compound: CCCCNC(c1ccccc1OC)C(NCCCC)c1ccccc1OC (stereo not given)
Ka [4]: inactive

Compound: CCCCN1CN(CCCC)C(c2ccc(O)cc2)C1c1ccc(O)cc1 (stereo in doubt; 7d)
inhibition [2]: 0%

Compound: CCCCNC(c1cccc(OC)c1)C(NCCCC)c1cccc(OC)c1 (stereo not given)
Ka [10]: inactive

Now from value to compound, other results behind:

inhibition [2]: 70%
Compound: CCCCN1CN(CCCC)C(c2ccc(O)cc2)C1c1ccc(O)cc1 (racemic) [listing 2 of 2 here]

Ka [3]: 1.1e+06 M⁻¹
Compound: CCCNC(c1ccc(O)cc1)C(NCCC)c1ccc(O)cc1 (stereo not given)

inhibition [2]: 66%
Compound: CCCN1CN(CCC)C(c2ccc(O)cc2)C1c1ccc(O)cc1 (racemic)

inhibition [2]: 39%
Compound: CCCCN1C(c2ccc(O)cc2)C(c2ccc(O)cc2)N(CCCC)C1c1ccccc1 (racemic)

Ka [3]: < 10000 M⁻¹
Compound: CCCCNC(c1cccc(O)c1)C(NCCCC)c1cccc(O)c1 (stereo not given)

Ka [3]: 140000 M⁻¹
Compound: CC(C)NC(c1ccc(O)cc1)C(NC(C)C)c1ccc(O)cc1 (stereo not given)

inhibition [2]: 75%
Compound: CCCCN1CN(CCCC)C(c2ccc(O)cc2)C1c1ccc(O)cc1 (stereo in doubt; 7c)

Ka [3]: 3.6e+06 M⁻¹
Compound: CCCCNC(c1ccc(O)cc1)C(NCCCC)c1ccc(O)cc1 (racemic)

Ka [10]: inactive
Ka [4]: inactive
Compound: CCCCNC(c1ccc(OC)cc1)C(NCCCC)c1ccc(OC)cc1 (stereo not given)

inhibition [2]: 3%
Compound: CCCCN1CN(CCCC)C(c2ccc(O)cc2)C1c1ccc(O)cc1 (single isomer, unassigned; (+))

Ka [3]: inactive
Compound: CCCCNC(c1ccccc1O)C(NCCCC)c1ccccc1O (stereo not given)

Ka [4]: 700000 M⁻¹
Compound: CCCCNC(c1ccc(O)cc1)C(NCCCC)c1ccc(O)cc1 (single isomer, unassigned; (-))

Ka [3]: 320000 M⁻¹
Compound: CCCCCCNC(c1ccc(O)cc1)C(NCCCCCC)c1ccc(O)cc1.Cl.Cl (stereo not given)
Increase [16]: 132%
